Laboratory results published in PubChem BioAssay AID449763 (Sanford-Burnham Center for Chemical Genomics, 2010).
The campaign covered roughly 330,000 compounds. About 1,100 (0.33%) were called active.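 The calls were made as follows: active = at 10 µM dose, activation of 40% or more, normalized to positive control; inactive = the rest.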 Shown is part of a subset that was picked to be rich in actives.

Experiment: activators of apoptotic CHOP UPR arm, primary screen, cell-based, CHO-CHOP luciferase reporter, luminescence, uHTS (AID 449763);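 also: 100% = tunicamycin at 10 µg/mL and 0% = DMSO alone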
Settings: at 10 µM, active compounds read high, percent of tunicamycin response over DMSO baseline
How it was run: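 System: CHO CHOP reporter cells. Amount: 500 cells per well. Buffer or medium: F12 medium, 10% FBS. Compound dosing: one dose, 10 µM in 0.5% DMSO. Incubation: 6 h compound exposure at 37 °C after overnight seeding. Technique: Steady-Glo luciferase luminescence. Benchmarks: tunicamycin and DMSO controls.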

Compound	activation
O=S(=O)(c1ccc(SCc2ccc(Br)cc2)nc1)N1CCOCC1	0.334% (inactive)
CCOCCCn1c(NN)nc2ccccc2c1=O	1.17% (inactive)
CN(C)CCCn1c(SCc2ccc(Cl)cc2)nnc1-c1ccncc1	139% (active)
COc1ccc(CCNC(=O)CCc2ccccc2O)cc1OC	-0.118% (inactive)
CC(C)CNc1ncnc2c1cnn2Cc1ccc(Cl)cc1	2.5% (inactive)
CC1CCCC(C)N1C(=O)COC(=O)COc1ccccc1C#N (stereo not drawn)	-1.4% (inactive)
COc1ccc(S(=O)(=O)N2CCOCC2)cc1NC(=O)CSc1ncnc2ccccc12	-1.54% (inactive)
Cc1cc2c(cc1S(=O)(=O)NCc1ccc(Cl)cc1)OCC(=O)N2	-0.754% (inactive)
O=C(CSCc1ccccc1)Nc1ccccc1	2.11% (inactive)
CC1=C(C(N)=O)C(c2ccc(Br)cc2)n2ncnc2N1 (stereo not drawn)	-1.48% (inactive)
Cc1ccc(NC(=O)C(=O)NCc2ccc(/C=N/NC(=O)c3c(C)nc4cc(C)ccn34)o2)cc1	4.97% (inactive)
CCOc1ccc(Br)cc1CSC(=N)N	0.704% (inactive)
CC[C@H](C)C(=O)N[C@H]1CCCN1C(=O)/C=C/c1ccccc1	-0.778% (inactive)
COc1cccc(CNC(=O)c2cccnc2Sc2ccc(Cl)cc2)c1	0.384% (inactive)
CC(=O)c1sc(N/N=C\c2ccc(C)cc2)nc1C	5.8% (inactive)
Cc1ccc(-c2nnc(-c3ccc(NC(=O)c4cccs4)cc3)o2)cc1	325% (active)
CC(=O)Nc1ccc(S(=O)(=O)N2CCC(NC(=O)c3ccccc3)CC2)cc1	1.32% (inactive)
O=[N+]([O-])c1ccccc1S(=O)(=O)Nc1cccc2cccnc12	428% (active)
Cc1cccc(C)c1NC(=O)C(Cl)C(=O)c1ccccc1 (stereo not drawn)	52.9% (active)
CC1=CC(C)(C)Nc2ccc(OC(=O)C(Cc3ccccc3)N3C(=O)C4CCCCC4C3=O)cc21 (stereo not drawn)	-1.34% (inactive)
CCc1nnc(NC(=O)CSc2nnnn2-c2cccc(C(C)=O)c2)s1	-1.47% (inactive)
COc1ccccc1OCCCCCCN1CCN(C)CC1	-0.245% (inactive)
COc1cc(NC(=O)c2cncc(-c3ccc(C#N)cc3)c2)cc(C(=O)Nc2cccc(C(F)(F)F)c2)c1	73.6% (active)
Cc1cccc(NC(=O)CSC(N)=O)c1C	-0.357% (inactive)

Compound	activation
O=C(Nc1ccc(S(=O)(=O)N2CCOCC2)cc1)c1ccc2ncsc2c1	2.81% (inactive)
NC(=O)C1CCN(C(=O)COc2ccc3c4c(c(=O)oc3c2)CCC4)CC1	1.77% (inactive)
O=C(Nc1c2c(nn1-c1ccccc1)CS(=O)(=O)C2)C1CCCC1	-0.808% (inactive)
CC(C)CNC(=S)NNC(=O)c1ccccc1OC(F)F	-0.805% (inactive)
O=C(Cc1ccccc1)NC(=S)Nc1ccc(N2CCCCC2)cc1	0.603% (inactive)
CC(=O)c1ccc(NC(=O)c2ccc(-n3cncn3)c([N+](=O)[O-])c2)cc1	2.02% (inactive)
C=CS(=O)c1sc(Cl)c(N2CCOCC2)c1[N+](=O)[O-] (stereo not drawn)	97.2% (active)
O=C1/C(=C/c2ccc(F)cc2)SC(=S)N1NS(=O)(=O)c1ccccc1	0.174% (inactive)
COc1ccccc1N1CCN(CC(=O)NCCc2ccc(S(N)(=O)=O)cc2)CC1	-1.28% (inactive)
COc1ccc(-n2cc(CNC3CCOCC3)c(-c3cccc(F)c3)n2)cc1	0.961% (inactive)
O=C(NCCc1ccc(Cl)cc1)c1cccc(N2CCCC2=O)c1	54.4% (active)
O=C(N/N=C\c1cc2c(cc1Cl)OCO2)c1ccc(Br)s1	51.5% (active)
CCc1noc(C)c1C(=O)NNC(=O)c1ccc(F)cc1	-0.408% (inactive)
COc1cc(N=Cc2c(O)c3ccccc3oc2=O)c(OC)cc1Cl	3.5% (inactive)
CCc1nn(-c2cc(Oc3cccc4ccccc34)nc(-c3ccccc3)n2)c(N)c1C#N	56.7% (active)
COc1ccccc1C(=O)NCc1nnc(SC(C)C(=O)Nc2nccs2)n1C (stereo not drawn)	-1.66% (inactive)
CCn1c(SCC(=O)Nc2cc(C)ccc2C)nnc1-c1cnccn1	-1.53% (inactive)
O=C(CCC(=O)n1ncc2ccccc21)NCc1ccccc1Cl	-0.158% (inactive)
CSCCNCc1cn(-c2ccc(F)cc2F)nc1-c1ccccc1C	-1.15% (inactive)
COc1cc(/C=C2/C(=O)ON=C2C)ccc1OCc1cccc(F)c1	30.3% (inactive)
COCCOC(=O)c1c(C)oc2cc(Br)c(OCC(N)=O)cc12	0.018% (inactive)
Cc1ccc(CS(=O)(=O)c2ncc(Cl)c(C(=O)Nc3nnc(C)s3)n2)cc1	26.4% (inactive)
Cc1ccc(C(C[N+](=O)[O-])c2c(C)cc3ccccn23)cc1 (stereo not drawn)	-0.989% (inactive)
COc1ccc(C(=O)Nc2cc(S(=O)(=O)N3CCCC3)ccc2Cl)cc1	0.727% (inactive)

Compound	activation
O=C1CC(c2ccccc2)CC(O)=C1C=NCCN1CCOCC1 (stereo not drawn)	-2.31% (inactive)
COCCNc1nc(-n2nc(C)cc2C)nc2sc3c(c12)CCCC3	45.9% (active)
CN1CCNC(=O)C1CC(=O)N1CC=C(c2ccc(F)cc2)CC1 (stereo not drawn)	-1.29% (inactive)
O=C(O)c1ccc(N/N=C/c2ccc3ncccc3c2)cc1	-10.5% (inactive)
Cc1cccc(C)c1NC(=O)CN(C)C(=O)CCC(=O)c1ccccc1	0.683% (inactive)
CCOc1cc(N2CCOCC2)c(OCC)cc1NC(=O)C1=NN(c2cccc(C)c2)C(=O)CC1	1.02% (inactive)
CCCc1nn(C)c2c(=O)[nH]c(-c3cc(S(N)(=O)=O)ccc3OCC)nc12	0.336% (inactive)
CCCCCC(=O)Nc1ccc(C(=O)N/N=C/c2ccc([N+](=O)[O-])cc2)cc1	90.2% (active)
CSc1ncc(Sc2ccccc2)c(C(=O)O)n1	-0.159% (inactive)
CCOc1cc(/C=N/NC(=O)c2ccc(CSc3nncn3C)cc2)ccc1OCC(=O)N1CCOCC1	0.857% (inactive)
COc1ccc(-c2cc(C(F)(F)F)nc(S(C)(=O)=O)n2)cc1OC	106% (active)
CC(C)(C)Nc1nc(-c2ccccn2)nc2ccccc12	61.4% (active)
Cc1[nH]n(-c2ccccc2)c(=O)c1CCOC(=O)c1ccc(C(F)(F)F)cc1	-0.83% (inactive)
COc1ccccc1P(=O)(c1ccccc1)c1ccccc1NC(C)=O (stereo not drawn)	-0.343% (inactive)
CNC(=O)c1sc(NCc2ccccc2OC)nc1C	-3.17% (inactive)
O=C(c1cccs1)N1CCCC(c2nc(-c3ccc(F)cc3)no2)C1 (stereo not drawn)	1.93% (inactive)
C=CCOc1ccc(/C=C2/C(=O)ON=C2C)cc1OCC	0.964% (inactive)
COc1ccc(C(=O)NC2CC(C)(C)NC(C)(C)C2)cc1OC	0.193% (inactive)
COc1ccc(C(C[N+](=O)[O-])n2nc(C)cc2C)cc1 (stereo not drawn)	59.5% (active)
O=C(NCC12CC3CC(C1)CC(CNC(=O)N1CCCC1)(C3)C2)N1CCCC1	-2.08% (inactive)
Cc1cc2nc3n(c2cc1C)CC1CC(C(=O)NCCC(C)C)N(C)C31 (stereo not drawn)	-0.707% (inactive)
CS(=O)(=O)N(Cc1ccccc1)c1ccc(C(=O)NN=C2CCCCCC2)cc1	43.7% (active)
Cc1ccc(NC(=O)c2cccs2)cc1S(=O)(=O)N(C)C	1.35% (inactive)
CCOC(=O)c1c(NC(=O)CCCN2CCOCC2)sc2c1CC(C)(C)OC2	-2.37% (inactive)

Compound	activation
CCOC(=O)/C=c1\s/c(=C\c2ccc(C#N)cc2)c(=O)n1CC(=O)Nc1cccc(C)c1C	75.5% (active)
CCOCCc1nn2c(=O)cc(CSCC(=O)Nc3cccc(C)c3C)nc2s1	-1.45% (inactive)
COC(=O)C(=Nc1ccccc1)/C(C(=O)C(=O)N(C)c1ccccc1)=C(\O)c1ccc(Cl)cc1	0.244% (inactive)
Cc1onc(C(=O)NCc2ccc(F)cc2)c1[N+](=O)[O-]	-0.611% (inactive)
CCOc1ccccc1C1CC(c2cccc(NS(C)(=O)=O)c2)=NN1C(=O)c1ccccc1 (stereo not drawn)	1.22% (inactive)
CCOC(=O)CN(C(=O)CN1CCOCC1)c1ccc(Br)cc1	-1.27% (inactive)
CN1CCC(=NNC(=O)c2ccc(N(Cc3ccc(Cl)cc3)S(C)(=O)=O)cc2)CC1	0.73% (inactive)
Cc1ccc2oc(=O)c3cnn(CC(=O)N(Cc4ccco4)C4CCCCC4)c3c2c1	0.347% (inactive)
C=CCNc1cnn(-c2ccc(C)cc2)c(=O)c1Cl	0.179% (inactive)
Cc1c(NC(=O)CSc2nnnn2-c2ccc(C(=O)O)cc2)c(=O)n(-c2ccccc2)n1C	-0.108% (inactive)
Fc1ccccc1/C=C1\CCCC2=C1Nc1ncnn1C2c1ccccc1F (stereo not drawn)	90.9% (active)
O=C(NCCCn1ccnc1)C(=O)c1cn(CC(=O)N2CCCCCC2)c2ccccc12	1.32% (inactive)
CC(C)(C)n1nc(Cc2cccc3ccccc23)c(C#N)c1N	0.111% (inactive)
COc1cccc2sc(Nc3nc(C)c(C(C)=O)s3)nc12	309% (active)
Cc1ccc(-c2ccc(/C=C(\C#N)C(N)=S)o2)c([N+](=O)[O-])c1	3.33% (inactive)
Cc1ccsc1C(=O)OCC(=O)c1cc(C)n(CC2CCCO2)c1C (stereo not drawn)	-8.43% (inactive)
CC1CCCCC1NC(=O)CSc1nnc(-c2ccncc2)n1CCCN(C)C (stereo not drawn)	-1.77% (inactive)
CCOc1ccc(N2C(=O)CC(N(CCc3ccc(OC)c(OC)c3)C(=S)Nc3ccccc3)C2=O)cc1 (stereo not drawn)	1.65% (inactive)
O=C(NCc1ccc(Cl)cc1)c1cc(=O)nc2sc(-c3ccccc3)nn12	-2.04% (inactive)
Cc1cccnc1NC(=O)Cn1c(=O)oc2ccccc21	-1.26% (inactive)
COc1ccc(NC(=O)C(CC(C)C)NC(=O)C2CCC(C)CC2)cc1 (stereo not drawn)	0.903% (inactive)
